Where two headings read alike, the source gives them in different places.
Columns and labels:
[1] = background statement, no reference given; cited from earlier work
HSC70 (HSPA8) = assay: HSC70; format: cell-based, human; settings: HEL cells, Fig. 1b
In short: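 HEL human erythroleukemia cells were washed and resuspended in serum-free RPMI 1640 (1.2 × 10⁷ cells/200 μl). They were electroporated at 250 V and 250 μF (2-mm gap) with 200 nM HSPA1A/B siRNA, a two-mismatch control, or media only. Test compounds were added for the last 6 h of a 48-h incubation. Read-out was western blot with ECL detection, normalized to actin, at least triplicate.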

P-STAT3 = assay: Down-regulation of P-STAT3; format: cell-based; settings: Homo sapiens, HEL, read-out: IC50 for P-STAT3 down-regulation
HEL cells = assay: Drug-drug effect on cell survival / cell death; format: cell-based, human; settings: for Cell death: 48 h

C=CCNC1=C2C[C@@H](C)C[C@H](OC)[C@H](O)[C@@H](C)/C=C(\C)[C@H](OC(N)=O)[C@@H](OC)/C=C\C=C(/C)C(=O)NC(=CC1=O)C2=O [17-AAG, 17-allylamino-17-demethoxygeldanamycin]
Solubility [1]: poor solubility

CO[C@H]1/C=C\C=C(/C)C(=O)NC2=CC(=O)C(NCCN(C)C)=C(C[C@@H](C)C[C@H](OC)[C@H](O)[C@@H](C)/C=C(\C)[C@@H]1OC(N)=O)C2=O [17-DMAG, 17-(dimethyl-aminoethylamino)-17-demethoxygeldanamycin]
Effect on HSC70 (HSPA8) expression (HSC70 (HSPA8)): affected by neither
IC50 (P-STAT3; 6 h): 450 nM
IC50 (P-STAT3): 157 nM
Cell death (HEL cells; 50% of the IC50, with HSP70 siRNA added): 50%
Cell death (HEL cells; 50% of the IC50, without siRNA): ~ 10%

control-siRNA: version of HSPA1 siRNA with two mismatches, 5′-CGACCGAGACAAGCGCAAG-3′, used as control (chemistry not given here)
Effect on cell survival (HEL cells; HEL cells): no effect
